# Assay outcomes: PubChem BioAssay, several laboratories
# DDE Tn6 FP inh: DD(E)-Tn6 binding inhibition, primary FP screen. P02675. Fibrin DD(E) TRITC-Tn6 fluorescence polarization displacement. inhibition, % at 8.3 µM. 0.21% of 370,000 active. AID 720509;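 active means inhibition above a per-campaign cutoff: mean of compounds within control limits plus 3 SD, cut at about 15% in these data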
# Target sequence (P02675 whole entry, looked up): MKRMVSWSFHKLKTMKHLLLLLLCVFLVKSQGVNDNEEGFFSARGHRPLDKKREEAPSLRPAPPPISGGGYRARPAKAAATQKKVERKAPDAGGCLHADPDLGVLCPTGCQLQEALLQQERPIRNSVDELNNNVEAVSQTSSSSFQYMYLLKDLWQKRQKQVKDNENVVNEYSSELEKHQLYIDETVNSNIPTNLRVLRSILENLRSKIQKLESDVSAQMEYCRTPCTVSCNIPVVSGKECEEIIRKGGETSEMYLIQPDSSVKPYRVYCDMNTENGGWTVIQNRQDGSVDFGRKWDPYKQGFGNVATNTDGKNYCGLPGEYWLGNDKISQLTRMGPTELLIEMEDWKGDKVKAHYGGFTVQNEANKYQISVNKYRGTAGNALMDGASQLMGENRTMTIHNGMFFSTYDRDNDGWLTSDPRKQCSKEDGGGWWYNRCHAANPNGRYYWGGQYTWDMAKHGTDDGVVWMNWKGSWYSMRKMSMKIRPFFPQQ
# Tn7 DDE FP: disrupts Tn7 cyclic peptide binding to fibrin D-Dimer-E complex; P02675; FP displacement of FITC-Tn7 peptide from fibrin DD(E); 0% = median of compound wells per plate; inhibition, % at 8.3 µM; 0.13% of 370,000 active;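 active means inhibition above the mean of compounds falling within the control limits plus 3 SD of them, cut at about 14% in these data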
#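 Test system – human fibrin DD(E) · Times – 10 min preincubation, 3 h with tracer, room temperature · Detection – fluorescence polarization of the labelled Tn7 tracer · Measure – percent inhibition normalized to high-control wells · Benchmarks – high control wells with 10 µM unlabelled Aha-Tn7 peptide (full inhibition) · Repeats – singlicate testing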
# GRK2 inh: blocks RNA aptamer binding to human GRK2. AID 488847. inhibition of aptamer binding, % at 10 µM. 0.59% of 330,000 active. bead flow cytometry, FAM-aptamer displacement from GRK2. P25098;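 active means inhibition of aptamer binding above 40%, roughly 3 SD of noise, on plates passing a quality check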;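 further: median bead fluorescence of bound FAM aptamer so fluorescent compounds give negative values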
# Ins promoter up: MIN6 insulin promoter up-regulation; MIN6 insulin promoter-GFP reporter, high-content imaging; active compounds read high; z-score at 5 µM; 0.3% of 190,000 active;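 active means z-score above 3 at 5 µM with at least 500 cells counted in the well; inconclusive means wells under 500 cells, flagged as cytotoxic or low count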
# ABCB1 block: inhibitors of human ABCB1 transporter, ABCG2 counter-screen. P08183. CCRF-Adr cells, JC-1 efflux, flow cytometry. inhibition, % at 6.6 µM. 0.067% of 190,000 active; in the data active means inhibition above about 40%;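 further: higher value means more JC-1 retained so stronger ABCB1 efflux block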
# ABCG2 block: human ABCG2 inhibition, ABCB1 as counter-screen; IgMXP3 cells, JC-1 efflux, flow cytometry; 0.1% of 190,000 active; inhibition, % at 6.6 µM;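 active means inhibition above 80%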
#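 Incubation: cells with compound and JC-1, 10 min at 25 °C, rotating, no wash / Test system: IgMXP3 (ABCG2) plus far-red-tagged CCRF-Adr (ABCB1) cells / Compound dosing: one concentration, 6.6 µM final / Also added: JC-1 fluorescent substrate / Evaluation: efflux inhibition in percent versus controls / Detection: flow cytometry, 530 nm JC-1 signal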
# Numbers stand for hits; 0 = inactive; ? = inconclusive; - = no result shown. Most compounds without a hit are left out; they make up all but 0.99% or so of the library.
SMILES,DDE Tn6 FP inh,Tn7 DDE FP,GRK2 inh,Ins promoter up,ABCB1 block,ABCG2 block
Cc1cc2c(n1-c1ccc(C(=O)O)cc1)CCCCC2,-,-,68,-,-,-
CC(Nc1nc(-c2ccc(F)cc2)cs1)c1nc2cc(Cl)c(N3CCCCC3)cc2n1CCCO (centres undefined),0,0,0,-,-,-
CC(C)(C)/C=N/NC(=O)CNC(=O)c1ccc2c(c1)OCCO2,0,0,0,0,-,0
O=C(c1cc(Cl)cc(Cl)c1)N1CCC(Oc2cccnc2)CC1,0,0,-,-,-,-
Cc1cccc(OCCNc2nc3c(c(=O)n(C)c(=O)n3C)n2C)c1,0,0,0,4.2,0,0
CN(C)c1ccccc1-c1cc(NC=O)c2ncc(-c3cccc(C(F)(F)F)c3)n2c1,34,0,-,-,-,-
O=C1CC(=O)N(Cc2ccco2)C(=O)N1,0,0,89,0,0,0
Cc1c(NC(=O)c2ccc(Cl)nc2)cccc1-c1nc2cccnc2s1,0,0,0,0,-,-
CCOc1ccc(CCNC(=O)C2CCN(c3nnc(-n4cccc4)s3)CC2)cc1,0,0,0,0,0,0
CC(=O)Nc1cc(Cl)c(N=Cc2ccc(O)cc2O)cc1Cl,17,0,0,0,0,0
Cc1ccccc1C(=O)N(C)[C@H]1C[C@H]2c3[nH]c4c(-c5ccc6c(c5)OCO6)cccc4c3CCN2C[C@H]1[C@H](C)O,0,0,-,-,-,-
CC[C@H](C)[C@H](NC(N)=O)C(=O)Nc1ccc(S(=O)(=O)NC(C)C)cc1,0,0,0,0,-,-
C=CCNC(=O)/C(=C\c1ccc(Br)cc1)NC(=O)c1ccccc1OC,0,0,0,3.4,0,0
CC(=O)c1c2c3c(cccc3n(C)c1=O)C(=O)c1ccccc1-2,-,-,0,-,-,-
CC(=O)c1ccc(-n2nncc2C(C)(C)C)cc1,0,0,0,0,0,0
Cn1ncc2c1ncn1nc(CCc3ccccc3)nc21,0,0,0,3.6,0,0
Cc1cc(NC(=O)CCCn2cnc([N+](=O)[O-])n2)no1,0,0,0,0,0,0
NS(=O)(=O)c1ccc(N/C=C\C(=O)c2ccc3ccccc3c2)cc1,0,0,49,-,0,0
Cc1cc2ncc(S(=O)(=O)c3ccccc3)c(N)n2n1,0,0,0,0,0,0
O=c1[nH]c2cc(Br)c(Br)nc2[nH]1,0,0,-,-,-,-
N/C(=N\NS(=O)(=O)c1ccc(Cl)cc1)c1ccccn1,0,0,41,-,-,-
CN(CCOC(=O)c1cc2ccccc2o1)C1CN(Cc2cn(Cc3ccccc3Cl)nn2)S(=O)(=O)C1 (centres undefined),0,0,-,-,-,-
Nn1c(SCc2ccc([N+](=O)[O-])cc2)nnc1-c1n[nH]c2c1CCC2,0,0,-,-,-,-
CCc1c(C(=O)NC2CCCCC2)[nH]c(C)c1C(C)=O,0,0,0,3.9,0,0
O=C(OCC#CCSc1nnc(-c2ccc(F)cc2)o1)c1ccc(F)cc1,0,0,-,-,-,-
SMILES,DDE Tn6 FP inh,Tn7 DDE FP,GRK2 inh,Ins promoter up,ABCB1 block,ABCG2 block
O=c1c2c(ncn2C2CCCC2)n(Cc2ccccc2)c(=O)n1CCOc1ccccc1,0,0,0,0,0,0
CN(C)CCCN(C(=O)c1ccc([N+](=O)[O-])s1)c1nc2cc3c(cc2s1)OCCO3,0,0,71,-,-,-
C/C(=N\NC(=O)c1ccncc1)c1ccc(N2CCOCC2)cc1,0,0,0,-,-,-
CCN(CC)C(=O)O[C@H]1CC[C@@]23CCCN2C(=O)CCC[C@H]3C1,0,0,-,-,-,-
CN1CCc2c(sc3c2C(=O)NC(c2ccccn2)N3)C1 (centres undefined),28,0,0,0,0,0
C/C=C(/C)C(=O)Nc1cccc(C2=NOC3(C2)C[C@@H](C(N)=O)N(C(=O)CC(c2ccccc2)c2ccccc2)C3)c1 (some centres undefined),0,0,0,0,-,-
COC(=O)[C@]12C[C@H](CC(=O)NCCCCc3ccccc3)C(=O)N(CCc3ccc(OC)c(OC)c3)C1=C[C@H](C(C)(C)C)O[C@@H]2C,0,0,-,-,-,-
CCC(=O)c1cc2c(C)cc(=O)oc2c(C)c1OC(C)=O,0,0,83,0,0,0
CC(=O)NN1C(=O)/C(=C\c2ccc(O)cc2)SC1=S,0,0,79,0,0,0
CCC1Oc2ccccc2N(CC(=O)NCCCN2CCCCC2CC)C1=O (centres undefined),0,0,0,0,0,0
O=S(=O)(Cc1ccc(Cl)cc1)c1ccccc1-c1nnc(-c2ccccc2)o1,0,0,0,14,0,0
COc1ccc(CC(=O)Cc2ccc(OC)c(OC)c2)cc1OC,0,14,-,-,-,-
